Values after ≈ are worked out from the molar mass of the structure shown.
Assays:
CCRF-CEM [1] = assay: Antiviral activity of compound was tested against viability virus infected CEM cell lines.; type: functional; settings: Homo sapiens
CCRF-CEM [2] = assay: Antiviral activity of compound were tested against HIV-2 virus infected CEM cell lines.; type: functional; settings: Homo sapiens
Human alphaherpesvirus 1 [3] = assay: Antiviral activity against HSV-1 virus infected HEF cell lines.; type: functional
Procedure, shortened: (§1)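 Human embryonic fibroblasts, from embryonic lung or embryonic skin-muscle, infected with the virus. Endpoint is the minimum inhibitory concentration that reduces virus-induced cytopathicity by 50%. Values are averages of at least two separate experiments.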

HEF [4] = assay: Antiviral activity of compound was tested against HSV-2 virus infected HEF cell lines.; type: functional; settings: Homo sapiens; procedure, shortened: as §1
HEF [5] = assay: Antiviral activity of compound was tested against TK-HSV-1 virus infected HEF cell lines.; type: functional; settings: Homo sapiens; procedure, shortened: as §1
HEF [6] = assay: Antiviral activity of compound was tested against morphology virus infected HEF cell lines.; type: functional; settings: Homo sapiens
HEF [7] = assay: Antiviral activity of compound was tested against vaccinia virus infected HEF cell lines.; type: functional; settings: Homo sapiens; procedure, shortened: as §1
HEL [8] = assay: Antiviral activity of compound was tested against proliferation virus infected HEL cell lines.; type: functional; settings: Homo sapiens
HeLa [9] = assay: Antiviral activity of compound was tested against morphology virus infected HeLa cell lines.; type: functional; settings: Homo sapiens
HeLa [10] = assay: Antiviral activity of compound was tested against polio-1 virus infected HeLa cell lines.; type: functional; settings: Homo sapiens
Procedure, shortened: (§2)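 Vero (African green monkey kidney), HeLa (human epithelial) or HEL (human embryonic lung) cell monolayers infected with the virus. Readout is the minimum inhibitory concentration that reduces virus-induced cytopathicity by 50%. Values are averages of at least two separate experiments.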

[11] = system: Vesicular stomatitis virus; assay: Antiviral activity against vesicular stomatitis virus infected HeLa cell lines.; type: functional; procedure, shortened: as §2
HEL [12] = assay: Antiviral activity of compound was tested against HCMV virus infected HEL cell lines.; type: functional; settings: Homo sapiens; procedure, shortened: as §2
HEL [13] = assay: Antiviral activity of compound was tested against TK+VZV virus infected HEL cell lines.; type: functional; settings: Homo sapiens; procedure, shortened: as §2
HEL [14] = assay: Antiviral activity of compound was tested against TK-VZV virus infected HEL cell lines.; type: functional; settings: Homo sapiens; procedure, shortened: as §2
HeLa [15] = assay: Antiviral activity of compound was tested against Coxsackie B4 virus infected HeLa cell lines.; type: functional; settings: Homo sapiens; procedure, shortened: as §2
MDCK [16] = assay: Antiviral activity tested against influenza A,H1N1 virus infected MDCK cell lines.; type: functional; settings: Canis lupus familiaris
MDCK [17] = assay: Antiviral activity of compound was tested against influenza A,H3N2 virus infected MDCK cell lines.; type: functional; settings: Canis lupus familiaris
MDCK [18] = assay: Antiviral activity of compound was tested against influenza […] virus infected MDCK cell lines; type: functional; settings: Canis lupus familiaris
MDCK [19] = assay: Antiviral activity of compound was tested against morphology virus infected MDCK cell lines.; type: functional; settings: Canis lupus familiaris
Vero [20] = assay: Antiviral activity of compound was tested against sindbis virus infected vero cell lines.; type: functional; settings: Chlorocebus sabaeus; procedure, shortened: as §2
Vero [21] = assay: Antiviral activity of compound were tested against semliki forest virus infected vero cell lines.; type: functional; settings: Chlorocebus sabaeus; procedure, shortened: as §2
Vero [22] = assay: Antiviral activity of compound was tested against Coxsackie B4 virus infected vero cell lines.; type: functional; settings: Chlorocebus sabaeus; procedure, shortened: as §2
Vero [23] = assay: Antiviral activity of compound was tested against parainfluenza 3,[…] virus infected Vero cell lines.; type: functional; settings: Chlorocebus sabaeus; procedure, shortened: as §2
Vero [24] = assay: Antiviral activity of compound was tested against reo1 virus infected vero cell lines.; type: functional; settings: Chlorocebus sabaeus; procedure, shortened: as §2
[25] = Antiviral activity against influenza A,H2N2 virus infected MDCK cell lines.; type: functional
Vero [26] = assay: Antiviral activity of compound was tested against morphology virus infected Vero cell lines.; type: functional; settings: Chlorocebus sabaeus
CCRF-CEM [27] = assay: Antiviral activity of compound was tested against HIV-1 virus infected CEM cell lines.; type: functional; settings: Homo sapiens
[28] = system: Vesicular stomatitis virus; assay: Antiviral activity against vesicular stomatitis virus infected HEF cell lines.; type: functional; procedure, shortened: as §1
[29] = system: Human immunodeficiency virus 2; assay: Antiviral activity against HIV-2 virus infected CEM cell lines.; type: functional, CCRF-CEM
CCRF-CEM [30] = assay: Cytotoxicity against CEM cell lines.; type: functional; settings: Homo sapiens
[31] = system: Human immunodeficiency virus 1; assay: Antiviral activity against HIV-1 virus infected CEM cell lines.; type: functional, CCRF-CEM
Human alphaherpesvirus 2 = assay: Antiviral activity against HSV-2 virus infected HEF cell lines.; type: functional; procedure, shortened: as §1
Human alphaherpesvirus 1 [32] = assay: Antiviral activity against TK-HSV-1 virus infected HEF cell lines.; type: functional; procedure, shortened: as §1
HEF [33] = assay: Effects on cell morphology of HEF cell lines.; type: functional; settings: Homo sapiens
Procedure, shortened: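 Human embryonic skin-muscle fibroblasts were examined under the microscope for changes in normal cell morphology. The value is the minimum concentration causing a microscopically detectable alteration, averaged from at least two separate experiments.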

Vaccinia virus = assay: Antiviral activity against vaccinia virus infected HEF cell lines.; type: functional; settings: Orthopoxvirus vaccinia; procedure, shortened: as §1
Enterovirus C = assay: Antiviral activity against polio 1 virus infected HeLa cell lines.; type: functional; procedure, shortened: as §2
Coxsackievirus B4 [34] = assay: Antiviral activity against Coxsackie B4 virus infected HeLa cell lines.; type: functional; settings: Enterovirus B; procedure, shortened: as §2
Human betaherpesvirus 5 = assay: Antiviral activity against HCMV virus infected HEL cell lines.; type: functional; procedure, shortened: as §2
Human alphaherpesvirus 3 [35] = assay: Antiviral activity against TK+VZV virus infected HEL cell lines.; type: functional; procedure, shortened: as §2
Human alphaherpesvirus 3 [36] = assay: Antiviral activity against TK-VZV virus infected HEL cell lines.; type: functional; procedure, shortened: as §2
HEL [37] = assay: Inhibition of HEL cell proliferation.; type: functional; settings: Homo sapiens
Procedure, shortened: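 Human embryonic lung fibroblasts were used for the proliferation assay. The value is the concentration that reduces cell proliferation by 50%, averaged from at least two separate experiments.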

[38] = Antiviral activity against influenza A,H3N2 virus infected MDCK cell lines.; type: functional
Influenza B virus = assay: Antiviral activity against influenza B virus infected MDCK cell lines.; type: functional
MDCK [39] = assay: Antiviral activity of compound was tested against morphology virus infec+ted MDCK cell lines.; type: functional; settings: Canis lupus familiaris
Semliki Forest virus = assay: Antiviral activity against Semliki forest virus infected Vero cell lines.; type: functional; procedure, shortened: as §2
Coxsackievirus B4 [40] = assay: Antiviral activity against Coxsackie B4 virus infected vero cell lines.; type: functional; settings: Enterovirus B; procedure, shortened: as §2
Vero [41] = assay: Effects on cell morphology of Vero cell lines.; type: functional; settings: Chlorocebus sabaeus
Procedure, shortened: (§3)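 HeLa (human epithelial) or Vero (African green monkey kidney) cells were examined under the microscope for changes in normal morphology. The value is the minimum concentration causing a detectable alteration, averaged from at least two separate experiments.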

Human respirovirus 3 = assay: Antiviral activity against parainfluenza 3 virus infected Vero cell lines.; type: functional; procedure, shortened: as §2
[42] = system: Mammalian orthoreovirus 1; assay: Antiviral activity against Reo 1 virus infected vero cell lines.; type: functional; procedure, shortened: as §2
Sindbis virus = assay: Antiviral activity against sindbis virus infected Vero cell lines.; type: functional; procedure, shortened: as §2
HeLa [43] = assay: Effects on cell morphology of HeLa cell lines.; type: functional; settings: Homo sapiens; procedure, shortened: as §3

CCN1CCOCC12C1CC3CC(C1)CC2C3 (centres undefined)
MIC50 (CCRF-CEM [1]): > 200 µg/mL
MIC50 (CCRF-CEM [2]): > 200 µg/mL
MIC50 (Human alphaherpesvirus 1 [3]): > 400 µg/mL
MIC50 (HEF [4]): > 400 µg/mL
MIC50 (HEF [5]): > 400 µg/mL
MIC50 (HEF [6]): > 400 µg/mL
MIC50 (HEF [7]): > 400 µg/mL
MIC50 (HEL [8]): > 50 µg/mL
MIC50 (HeLa [9]): > 400 µg/mL
MIC50 (HeLa [10]): > 400 µg/mL
MIC50 [11]: > 400 µg/mL
MIC50 (HEL [12]): > 50 µg/mL
MIC50 (HEL [13]): > 50 µg/mL
MIC50 (HEL [14]): > 50 µg/mL
MIC50 (HeLa [15]): > 400 µg/mL
MIC50 (MDCK [16]): > 10 µg/mL
MIC50 (MDCK [17]): > 57 µg/mL
MIC50 (MDCK [18]): > 80 µg/mL
MIC50 (MDCK [19]): > 250 µg/mL
MIC50 (Vero [20]): > 400 µg/mL
MIC50 (Vero [21]): > 400 µg/mL
MIC50 (Vero [22]): > 400 µg/mL
MIC50 (Vero [23]): > 400 µg/mL
MIC50 (Vero [24]): > 400 µg/mL
MIC50 [25]: 10.5 µg/mL (≈ 44.6 µM)
MIC50 (Vero [26]): > 400 µg/mL
MIC50 (CCRF-CEM [27]): 158 µg/mL (≈ 671 µM)
MIC50 [28]: > 400 µg/mL

C1CCC2(C1)CCCN2CC12CC3CC(CC(C3)C1)C2
MIC50 [29]: > 40 µg/mL
MIC50 (CCRF-CEM [30]): 59 µg/mL (≈ 216 µM)
MIC50 [31]: > 40 µg/mL
MIC50 (Human alphaherpesvirus 1 [3]): > 40 µg/mL
MIC50 (Human alphaherpesvirus 2): > 40 µg/mL
MIC50 (Human alphaherpesvirus 1 [32]): > 40 µg/mL
MIC50 (HEF [33]): 100 µg/mL (≈ 366 µM)
MIC50 (Vaccinia virus): > 40 µg/mL
MIC50 (Enterovirus C): > 100 µg/mL
MIC50 [11]: > 100 µg/mL
MIC50 (Coxsackievirus B4 [34]): > 100 µg/mL
MIC50 (Human betaherpesvirus 5): > 50 µg/mL
MIC50 (Human alphaherpesvirus 3 [35]): 32 µg/mL (≈ 117 µM)
MIC50 (Human alphaherpesvirus 3 [36]): 20 µg/mL (≈ 73.1 µM)
MIC50 (HEL [37]): > 50 µg/mL
MIC50 (MDCK [16]): > 150 µg/mL
MIC50 [38]: > 47 µg/mL
MIC50 (Influenza B virus): > 100 µg/mL
MIC50 (MDCK [39]): > 250 µg/mL
MIC50 (Semliki Forest virus): > 100 µg/mL
MIC50 (Coxsackievirus B4 [40]): > 100 µg/mL
MIC50 (Vero [41]): > 400 µg/mL
MIC50 (Human respirovirus 3): > 100 µg/mL
MIC50 [42]: > 100 µg/mL
MIC50 (Sindbis virus): > 100 µg/mL
MIC50 [25]: > 60 µg/mL
MIC50 (HeLa [43]): 200 µg/mL (≈ 731 µM)
MIC50 [28]: > 100 µg/mL

CCN1CCCC1C12CC3CC(CC(C3)C1)C2 (centres undefined)
MIC50 [29]: > 40 µg/mL
MIC50 (CCRF-CEM [30]): 115 µg/mL (≈ 493 µM)
MIC50 [31]: > 40 µg/mL
MIC50 (Human alphaherpesvirus 1 [3]): > 100 µg/mL
MIC50 (Human alphaherpesvirus 2): > 100 µg/mL
MIC50 (Human alphaherpesvirus 1 [32]): > 100 µg/mL
MIC50 (HEF [33]): 200 µg/mL (≈ 857 µM)
MIC50 (Vaccinia virus): > 100 µg/mL
MIC50 (Enterovirus C): > 400 µg/mL
MIC50 [11]: > 400 µg/mL
MIC50 (Coxsackievirus B4 [34]): > 400 µg/mL
MIC50 (Human betaherpesvirus 5): > 50 µg/mL
MIC50 (Human alphaherpesvirus 3 [35]): > 50 µg/mL
MIC50 (Human alphaherpesvirus 3 [36]): > 50 µg/mL
MIC50 (HEL [37]): > 50 µg/mL
MIC50 (MDCK [16]): > 34 µg/mL
MIC50 [38]: 58 µg/mL (≈ 249 µM)
MIC50 (Influenza B virus): 60 µg/mL (≈ 257 µM)
MIC50 (MDCK [39]): 250 µg/mL (≈ 1070 µM)
MIC50 (Semliki Forest virus): > 400 µg/mL
MIC50 (Coxsackievirus B4 [40]): > 400 µg/mL
MIC50 (Vero [41]): > 400 µg/mL
MIC50 (Human respirovirus 3): > 400 µg/mL
MIC50 [42]: > 400 µg/mL
MIC50 (Sindbis virus): > 400 µg/mL
MIC50 [25]: > 14 µg/mL
MIC50 (HeLa [43]): > 400 µg/mL
MIC50 [28]: > 100 µg/mL

From ChEMBL document CHEMBL1129609, “Synthesis and antiviral activity evaluation of some new aminoadamantane derivatives. 2” (1996)
